From ChEMBL document CHEMBL4513216, “Probing the Open Global Health Chemical Diversity Library for Multistage-Active Starting Points for Next-Generation Antimalarials” (ACS Infect Dis, 2020)

Test: Toxicity liver stage against HepG2, at 10uM
Type: cell-based
Design: test concentration 10 uM, cell line HepG2-A16-CD81EGFP
Conditions: human, HepG2-A16-CD81EGFP cells; read-out: INHIBITION
Method in brief: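 Uninfected HepG2-A16-CD81EGFP cells, 3 × 10^3 per well, 1536-well, plated on prespotted compound at 10 μM final, parasite-free screening media added to match infected plates; puromycin 10 μM positive, DMSO 0.5% negative; run in parallel with 48 h PbLuc assay at 37 °C, 5% CO2; viability by CellTiter-Glo luminescence, normalized to controls.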

SMILES | cytotoxicity at 10 µM [%]
CS(=O)(=O)c1cccc(C(=O)N2CCCC(n3cccn3)C2)c1 (stereo unspecified) | -8.77
Cn1nc(Cn2cccn2)c2c1CN(C1CCOCC1)C2 | 10.1
O=c1c2sccc2nc2n1CCN(Cc1cc(F)ccc1F)CC2 | -21.8
CCc1nc(CN2CC(C(=O)OC)O[C@H](C)C2)cs1 (stereo partly specified) | -10.9
COc1cccc2c(=O)n(C3CCCNC3)cnc12 (stereo unspecified) | -42.4
CNC(=O)c1ccc(C2CCCN(C(=O)c3c(C)noc3C)C2)nc1 (stereo unspecified) | -9.88
CC(C)CN1C[C@@H]2C[C@H](C(=O)NC3CCC3)[C@H](C1)O2 | 2.37
CCc1ncc(-c2cn(CCSc3ncn[nH]3)nn2)cn1 | 1.41
COc1cccc(OC)c1-c1ccnc2cc(CC(=O)N(C)C)nn12 | -8.86
Cc1scc(C(=O)N2CCC3(CC(=O)NC3=O)C2)c1-c1ccccc1 (stereo unspecified) | -17.5
CN(CCn1cccn1)S(=O)(=O)N1CCCC1c1ccco1 (stereo unspecified) | -9.56
Fc1cnc(N2CCCC3(CCN(Cc4cccs4)C3)C2)nc1 (stereo unspecified) | -71.1
Cc1ccc(C(=O)N2CCCN(C)c3ccc(F)cc32)o1 | -5.26
CCS(=O)(=O)CCCOc1nc(-c2ccccc2Cl)no1 | -6.14
Cc1noc(C)c1CN1CCN(C(=O)C(C(C)C)n2cncn2)CC1 (stereo unspecified) | 1.4
CCCN1CCC(N2CCN(c3cc(C)nc(COC)n3)CC2)CC1 | -0.332
Cc1cc(C)n(C2CCCN(C(=O)Cc3cn4ccsc4n3)C2)n1 (stereo unspecified) | -6.07
CCc1ccc(C(=O)N2CCCC(c3noc(CC)n3)C2)o1 (stereo unspecified) | -3.97
CCNC(=O)CCc1c(C)nc2cc(O)nn2c1C | -12.6
Cc1cnc(CN(C)C2CCN(CCc3ccccn3)CC2)cn1 | -12.1
CCc1nc(C2CCCN2CC(=O)Nc2nncs2)no1 (stereo unspecified) | -9.47
CC(NCC1(N(C)C)CCOCC1)c1ccc(SC(F)F)cc1 (stereo unspecified) | -0.79
CC(C)=CCC/C(C)=C/CC(C)(C)CNCc1ccco1 | -23.7

SMILES | cytotoxicity at 10 µM [%]
c1ccc(-c2nnc3n2CCN(Cc2ccc4c(c2)OCCO4)C3)cc1 | 7.66
Cc1cc(N2CCC(n3cc(CN4CCNCC4)nn3)CC2)ccn1 | -1.83
Cc1noc(C)c1-c1nc(N(C)CCN(C)C)ncc1-c1cnccn1 | -12.4
O=C(CC1CC1)N1C[C@@H]2CCN(c3cccnc3)C[C@@H]2C1 | 4.62
CCN(CC)CCCNC(=O)c1nn(CC)cc1Cl | 10.8
Cc1cnn(CCNCC(=O)N2CCN(c3ccccc3)CC2)c1 | -6.74
O=c1c2ccc(C(F)(F)F)cc2ncn1CCCN1CCCCC1CO (stereo unspecified) | -5.98
CC(Cc1ccc(Cl)cc1)NC(=O)Nc1cnn(CC(N)=O)c1 (stereo unspecified) | -5.86
O=C(Cc1cccnc1)N1CCC2(CC1)CCN(C1CCOCC1)C2 | -8.16
CC(NC(=O)NCC1(N2CCCCC2)CCCCC1)c1nncn1C (stereo unspecified) | -9.78
CCn1ccc2ccnc(CC3CN(C(=O)c4cnco4)C3)c21 | -6.61
O=S(=O)(NCCNc1cc(-n2cccn2)ncn1)c1cccs1 | -6.58
O=C([C@@H]1C[C@@H]2CCN(c3cccc(F)c3)C[C@H]2O1)N1CCCC1 | -1.34
CCN(C)CC1CCN(C(=O)Nc2ccc(-c3csnn3)cc2)C1 (stereo unspecified) | -2.15
COc1ccc(F)c(CN2CCCC(O)(CNCc3ncc[nH]3)C2=O)c1 (stereo unspecified) | 5.87
CN1CCN(C(=O)c2cccc(S(=O)(=O)NCC3(C)COC3)c2)CC1 | -14.1
CC(C)c1cc(CNC(=O)N2CCC(Cc3cnn(C)c3)C2)on1 (stereo unspecified) | -10.9
CCC(C)N1Cc2c(C(=O)N3CCCC3)nn(C)c2C1 (stereo unspecified) | -5.03
N#CCCN(CC1CCOC1)S(=O)(=O)c1cccc(Cl)c1 (stereo unspecified) | 3.81
COc1cccc(OCC2CCCN(C(C)=O)C2)c1 (stereo unspecified) | 5.85
OC1(CNCCSCc2ccccc2)CCCNC1 (stereo unspecified) | 1.84
CCCN1CCCn2nc(CNC(=O)CCOC)cc2C1 | -12.2
COCCn1c(C(=O)NC(C(N)=O)C(C)C)cc2ccccc21 (stereo unspecified) | 9.73

SMILES | cytotoxicity at 10 µM [%]
CN(C)C(=O)N1CCN(Cc2cnc(-c3ccsc3)s2)CC1 | 2.03
O=C1CO[C@@H]2CN(Cc3cccs3)C[C@H]2N1Cc1ccncc1 | 2.08
CCc1cnc(C)nc1NCCc1nc(N)cc(O)n1 | -0.264
COc1ccnc(NC(Cc2ccccc2)C(=O)N(C)C)n1 (stereo unspecified) | 6.39
Cc1cc(C(F)(F)F)n2nc(C3CCCN(S(C)(=O)=O)C3)cc2n1 (stereo unspecified) | 1.49
CC1CCN(c2ccc3c(-c4ncc(C(=O)O)s4)noc3c2)CC1 | 2.13
O=C(CCc1cc2n(n1)CCCNC2)N1CCC(N2CCOC2=O)CC1 | 6.05
CCN1CCC(CC(=O)N2CCN(c3ccccc3OC)CC2C)CC1 (stereo unspecified) | -4.9
COC(=O)c1cccc(C(=O)NCc2ccc(C)o2)n1 | 11.5
CC(C)CCn1[nH]c(CNc2ccc(Cl)cc2)nc1=O | 1.33
CC(C)C1CN(c2cnccn2)CCC(=O)N1Cc1ccc(F)cc1 (stereo unspecified) | 3.67
CN1CCN(c2cc(CNC(=O)c3ccc(Cl)o3)ccn2)CC1 | -9.69
CO[C@H]1CNC[C@@H]1NC(=O)CCc1nc(-c2ccccc2)no1 | -1.13
CCOC(=O)N(C)C1CCN(Cc2ccsc2)CC1 | -0.572
Cc1c[nH]c(CN2CCCCC2CCn2ccnc2C)c(C)c1=O (stereo unspecified) | 0.585
CC1CCc2nc(O)c(C(=O)NCc3ccccn3)cc2C1 (stereo unspecified) | -2.99
COc1cc2c(cc1C(=O)N1CC(c3ccncc3)C1)CCC2 | 0.545
CC(C)(NCc1cccc(C#N)c1)c1ccc2c(c1)OCO2 | 3.34
Brc1cccc(-c2noc(CN3CCOCC3)n2)c1 | -15.2
Cc1nc(CCCNC(=O)c2c(F)cccc2Br)n[nH]1 | -1.39
CN(CCCc1nccn1C)c1nccc(N2CCC(O)C2)n1 (stereo unspecified) | 10.2
CC(C)(C)CC(=O)NCC(=O)Nc1ccn(CCCn2ccnc2)n1 | 10.6
O=C(c1cccc(C2CCNC2)c1)N1CCC(c2ncc[nH]2)CC1 (stereo unspecified) | -5.03

SMILES | cytotoxicity at 10 µM [%]
CCN(CC)CCNC(=O)CCc1c(C)nn(-c2ccc(Cl)cc2)c1C | -5.93
CCN1CCN(CCCNC(=O)NC(C)c2nncn2C)CC1 (stereo unspecified) | -12.8
CC(C)c1noc(CS(=O)(=O)CC(=O)NCc2ccccc2)n1 | -10.5
Cc1nc(CN2C(=O)CC[C@H]3[C@@H]2CCN3C(=O)c2ccsc2)cs1 | 1.8
Cc1cc(N2CCC(NC(=O)CCc3ccco3)CC2)nc(C)n1 | -14.3
CC1(CO)COC(Cc2ccc(Cl)cc2)=N1 (stereo unspecified) | 12.6
Oc1ccc(N2CCN(Cc3cc4c(cc3Br)OCCO4)CC2)cc1 | 6.87
COc1cccc(S(=O)(=O)NC(=O)CCC2CCCO2)c1 (stereo unspecified) | -14.7
CCS(=O)(=O)N1C[C@@H](O)[C@H](Oc2cccc(F)c2)C1 | -3.65
CC1c2ncc(CNC(=O)C3CC3)n2CCN1Cc1ccccn1 (stereo unspecified) | 8.18
Cc1csc([C@@H]2C[C@@H]3CCN(C(=O)c4ccnnc4)C[C@H]3O2)n1 | 4.49
Clc1cnccc1NCc1cccc(COC2CCOCC2)c1 | 53.9
CC(NC(N)=O)C(=O)N(C)CCCc1cc(-c2ccccc2)no1 (stereo unspecified) | -1.86
O=C(c1ncccn1)N1C[C@@H]2CN(CC3CC3)CCO[C@@H]2C1 | 6.99
CS(=O)(=O)CCSCc1cc(F)cc2cccnc12 | -1.46
N#CCCN(C(=O)CN1CCCC1c1ccsc1)c1ccccc1 (stereo unspecified) | -8.42
CNC(=O)COC(=O)c1cccc(-n2ccc(C(F)(F)F)n2)c1 | -39.5
CC(C)c1nccc(-c2nccn2CCN(C)S(C)(=O)=O)n1 | 7.53
Cc1nc(C)n(C2CCCN(C(=O)COc3ccccc3)C2)n1 (stereo unspecified) | -2.51
COc1ccc(C(=O)N2C[C@@H](O)[C@H](NCc3ncccc3C)C2)cc1 | 0.225
CC(C)C(NC(=O)Nc1ccccn1)c1cccs1 (stereo unspecified) | 2.27
CCc1ccc(CCn2cnc(C#N)n2)cc1 | -0.224
CCc1ncncc1C(=O)N1CCCN(Cc2ccccc2C)CC1 | 0.977

SMILES | cytotoxicity at 10 µM [%]
COc1cccc(-c2n[nH]cc2CNC2CCN(C(C)C)CC2)c1 | 0.353
CCc1cc(N2CCSCC2)n2nc(C)c(C)c2n1 | -0.854
COc1ccc(NC(=O)COc2nn(C)c3nc(C)cc(C)c23)cn1 | -4.36
CSc1nccn1-c1cccc(C(=O)NCc2nnc(C)n2C)c1 | -9.46
COC1CCN(S(=O)(=O)N2CC[C@@](O)(C3CCC3)[C@H](C)C2)CC1 | 6.8
Cc1ccc(CN(C(=O)NC2CCS(=O)(=O)C2)C2CC2)o1 (stereo unspecified) | -155
Cc1nnc(SCCC(=O)N(C)Cc2ccc(Cl)s2)[nH]1 | 14.4
CC(C)NC(=O)c1n[nH]c(-n2cnnc2)n1 | 1.08
CN(C)CCNC(=O)Nc1cccc(C[S+]([O-])Cc2ccccc2)c1 (stereo unspecified) | 6.59
CCc1ccc(CN2CCC3(CC2)CN(c2cnn(C)c2)C(=O)CO3)o1 | 0.777
O=C(CCc1nc2cccnc2[nH]1)Nc1ccc2c(c1)OCC(=O)N2 | 6.78
CN(C)CCNc1ccc(-c2nc(COc3ccccc3)no2)cn1 | 10.2
N#Cc1ccc(F)c(CN(CC(=O)N2CCCC2)CC2CCCO2)c1 (stereo unspecified) | -7.06
O=C(O)c1cc(-c2cccnc2)cc(S(=O)(=O)N2CCCCCC2)c1 | -2.88
CC(C)c1nc(-c2cc(C(=O)NCCN(C)C)c3ccccn23)cs1 | 4.77
COCCn1cnnc1CNc1cc(C)nc2c(C)c(C)nn12 | -0.715
CNC(=O)c1sc(C(NC(=O)c2ccccc2)C2CC2)nc1C (stereo unspecified) | 2.31
CCc1ccsc1C(=O)N(C)CCc1ccncc1 | -0.386
CCN1C(=O)CCC12CCN(S(=O)(=O)c1ccccc1)CC2 | -4.9
